What all share (type): functional
Test [1] relates to Mythimna separata. Put plainly: Insecticidal activity against fourth-instar larval stage of Mythimna separata (Oriental armyworm) in compound pretreated Zea mays L. Tangyu 10 leaves assessed as mortality at 200 mg/l at 25 +/-1 degC after 2 days. The gist of the method: (§1)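 Greenhouse-reared fourth-instar oriental armyworm larvae. Corn (Tangyu 10) leaves laid on moist filter paper in Petri dishes, sprayed with test solution (200 mg/L solution diluted in distilled water), then air-dried. Ten larvae per dish. Held at 25 ± 1 °C; mortality scored dead/alive 2 days post-treatment. Triplicate treatments, Abbott-corrected, 0–100 scale.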

In test [2] the test system is Mythimna separata. Put plainly: Insecticidal activity against fourth-instar larval stage of Mythimna separata (Oriental armyworm) in compound pretreated Zea mays L. Tangyu 10 leaves assessed as mortality at 100 mg/l at 25 +/-1 degC after 2 days. The gist of the method:
as §1

Test [3] deals with Mythimna separata. Put plainly: Insecticidal activity against fourth-instar larval stage of Mythimna separata (Oriental armyworm) in compound pretreated Zea mays L. Tangyu 10 leaves assessed as mortality at 50 mg/l at 25 +/-1 degC after 2 days. The essentials: as §1

In general, mortality refers to the percentage killed.

Take `CNC(=O)c1cc(Cl)cc(C)c1NC(=O)c1cc(CNS(C)(=O)=O)nn1-c1ncccc1Cl`: the mortality at 200 µg/mL in test [1] is 100%. Further, the mortality at 100 µg/mL in test [2] came out at 60%. For `CNC(=O)c1cc(Cl)cc(C)c1NC(=O)c1cc(CNC(=O)c2ccccc2)nn1-c1ncccc1Cl`, the mortality at 200 µg/mL in test [1] worked out at 20%. Still for that read-out and setting: the result for `CNC(=O)c1cc(Cl)cc(C)c1NC(=O)c1cc(CN)nn1-c1ncccc1Cl` reads 20%. Consider `CNC(=O)c1cc(Cl)cc(C)c1NC(=O)c1cc(C=O)nn1-c1ncccc1Cl`, for which the mortality at 200 µg/mL in test [1] was 100%. In test [2], the mortality at 100 µg/mL was determined as 40%. The like results for `CNC(=O)c1cccc(C)c1NC(=O)c1cc(COC(C)=O)nn1-c1ncccc1Cl` were, in that order, 100% and 60%. `CONC(=O)c1cc(Cl)cc(C)c1NC(=O)c1cc(COC(C)=O)nn1-c1ncccc1Cl`: the mortality at 200 µg/mL in test [1] is 100%. Besides, the mortality at 100 µg/mL in test [2] amounted to 0%. Turning to `CNC(=O)c1cc(Cl)cc(C)c1NC(=O)c1cc(C(=O)NC2CCCCC2)nn1-c1ncccc1Cl`, the mortality at 200 µg/mL in test [1] was 0%. Turning to `CCCCNC(=O)c1cc(Cl)cc(C)c1NC(=O)c1cc(C(=O)NC)nn1-c1ncccc1Cl`, the mortality at 200 µg/mL in test [1] came to 100%. In addition, the mortality at 100 µg/mL in test [2] was determined as 20%.

`CNC(=O)c1cc(C(=O)Nc2c(C)cc(Cl)cc2C(=O)NCc2ccccc2)n(-c2ncccc2Cl)n1`: the mortality at 200 µg/mL in test [1] came out at 100%. For the same molecule, in test [2], the mortality at 100 µg/mL was found to be 60%.

Regarding `CNC(=O)c1cc(C(=O)Nc2c(C)cc(Cl)cc2C(=O)NOC)n(-c2ncccc2Cl)n1`, the mortality at 200 µg/mL in test [1] is 0%. As for `CNC(=O)c1cc(C(=O)Nc2c(C)cc(Cl)cc2C(=O)NC(C)C)n(-c2ncccc2Cl)n1`, the mortality at 200 µg/mL in test [1] was 100%. Also, the mortality at 100 µg/mL in test [2] was determined as 60%. For `CNC(=O)c1cc(C(=O)Nc2c(C)cc(Cl)cc2C(=O)NC)n(-c2ncccc2Cl)n1`, in test [1], the mortality at 200 µg/mL stood at 100%. The mortality at 100 µg/mL in test [2] came to 60%. For `CNC(=O)c1cc(Cl)cc(C)c1NC(=O)c1cc(C(=O)OC2CCCCC2)nn1-c1ncccc1Cl` the same measures were 100% and 40%.

Turning to `CNC(=O)c1cc(Cl)cc(C)c1NC(=O)c1cc(C(=O)OCc2ccccc2)nn1-c1ncccc1Cl`, in test [1], the mortality at 200 µg/mL stood at 100%. Also, in test [2], the mortality at 100 µg/mL was determined as 40%. As for `CNC(=O)c1cc(Cl)cc(C)c1NC(=O)c1cc(C(=O)OC(C)C)nn1-c1ncccc1Cl`, the mortality at 200 µg/mL in test [1] worked out at 80%.

Take `CCOC(=O)c1cc(C(=O)Nc2c(C)cc(Cl)cc2C(=O)NCc2ccccc2)n(-c2ncccc2Cl)n1`: in test [1], the mortality at 200 µg/mL was found to be 20%. Regarding `CCOC(=O)c1cc(C(=O)Nc2c(C)cccc2C(=O)NC(C)C)n(-c2ncccc2Cl)n1`, in test [1], the mortality at 200 µg/mL worked out at 100%. Besides, the mortality at 100 µg/mL in test [2] amounted to 100%. Besides, the mortality at 50 µg/mL in test [3] was found to be 60%. On to `CCCNC(=O)c1cccc(C)c1NC(=O)c1cc(C(=O)OCC)nn1-c1ncccc1Cl`, for which, in test [1], the mortality at 200 µg/mL was determined as 100%. In test [2], the mortality at 100 µg/mL is 100%. Also, the mortality at 50 µg/mL in test [3] was found to be 60%. As to `CCCCOC(=O)c1cc(C(=O)Nc2c(C)cc(Cl)cc2C(=O)NC)n(-c2ncccc2Cl)n1`, the mortality at 200 µg/mL in test [1] came to 80%. Same read-out and setting: the result for `CCOC(=O)c1cc(C(=O)Nc2c(C)cc(Cl)cc2C(=O)NC(C)C)n(-c2ncccc2Cl)n1` reads 70%. For the molecule `CCOC(=O)c1cc(C(=O)Nc2c(C)cc(Cl)cc2C(=O)NC(C)(C)C)n(-c2ncccc2Cl)n1`, the mortality at 200 µg/mL in test [1] is 100%. Further, in test [2], the mortality at 100 µg/mL was 100%. Also, the mortality at 50 µg/mL in test [3] worked out at 70%.

On to `CCOC(=O)c1cc(C(=O)Nc2c(C)cc(Cl)cc2C(=O)NC2CC2)n(-c2ncccc2Cl)n1`, for which the mortality at 200 µg/mL in test [1] was 100%. In addition, the mortality at 100 µg/mL in test [2] amounted to 100%. The mortality at 50 µg/mL in test [3] worked out at 80%.

Turning to `CCOC(=O)c1cc(C(=O)Nc2c(C)cc(Cl)cc2C(=O)NOC)n(-c2ncccc2Cl)n1`, in test [1], the mortality at 200 µg/mL worked out at 50%.

Take `CCOC(=O)c1cc(C(=O)Nc2c(C)cc(Cl)cc2C(=O)NC)n(-c2ncccc2Cl)n1`: in test [1], the mortality at 200 µg/mL was found to be 80%.

(Values after ChEMBL document CHEMBL3045285, “Synthesis and insecticidal activities of novel anthranilic diamides containing modified N-pyridylpyrazoles” (2010).)
